M4 antag – antagonists of human muscarinic M4 receptor (CHRM4); P08173; CHO-hM4 cells, ACh EC80, Fluo-8 calcium fluorescence; inhibition, % at 3 µM; 360,000 tested, 0.73% active; AID 624125;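 active = inhibition above its plate's cutoff, the mean inhibition of sample wells plus 3 SD, cut at about 27% in these data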
CHRM5 antagonist – antagonists of human muscarinic M5 receptor (CHRM5); P08912; CHO-hM5 cells, Fluo-8 calcium fluorescence, ACh EC80; inhibition, % at 3 µM; 360,000 tested, 0.59% active; AID 624040;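 active = inhibition above a per-plate cutoff, the mean of that plate's test compounds plus 3 SD, cut at about 27% in these data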
Target sequence (P08912 whole entry, looked up): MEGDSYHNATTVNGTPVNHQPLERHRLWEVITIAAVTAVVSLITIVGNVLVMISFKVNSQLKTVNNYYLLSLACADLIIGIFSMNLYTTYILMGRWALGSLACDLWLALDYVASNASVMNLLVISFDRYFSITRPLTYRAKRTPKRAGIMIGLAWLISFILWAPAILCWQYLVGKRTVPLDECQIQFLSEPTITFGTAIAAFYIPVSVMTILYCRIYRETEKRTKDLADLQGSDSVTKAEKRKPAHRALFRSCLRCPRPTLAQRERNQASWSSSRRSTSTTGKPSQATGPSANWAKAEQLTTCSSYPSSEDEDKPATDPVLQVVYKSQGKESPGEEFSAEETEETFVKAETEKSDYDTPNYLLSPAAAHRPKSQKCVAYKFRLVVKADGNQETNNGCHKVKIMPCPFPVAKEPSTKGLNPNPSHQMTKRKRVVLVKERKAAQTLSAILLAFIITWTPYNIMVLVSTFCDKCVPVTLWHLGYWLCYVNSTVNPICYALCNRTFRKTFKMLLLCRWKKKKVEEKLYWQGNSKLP
M4 PAM – positive allosteric modulators of human muscarinic M4 receptor | CHO-K1 hM4/Gqi5, Fluo-8 calcium fluorescence, ACh EC20; 0% = ACh EC20, 100% = maximal ACh | activation, % at 3 µM | 360,000 tested, 0.4% active;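 active = activation above its plate's cutoff, the mean activation of sample wells plus 3 SD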
M5 ag – agonists of human muscarinic M5 receptor (CHRM5); 360,000 tested, 0.19% active; activation, % at 3 µM; P08912; CHO-K1 hM5 cells, Fluo-8 calcium fluorescence; 0% DMSO wells, 100% maximal acetylcholine response;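 active = activation above the run's mean over test compounds plus 3 SD, cut at about 23% in these data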;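 also: signal is peak over basal fluorescence ratio across the kinetic read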
CHRM4 agonist – CHRM4 agonism in calcium assay | P08173 | CHO-K1 hM4/Gqi5, Fluo-8 calcium fluorescence; vehicle 0%, full acetylcholine response 100% | activation, % at 3 µM | 360,000 tested, 0.14% active | AID 624127;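 active = activation above the run mean over all test wells plus 3 SD, cut at about 32% in these data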;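 also: peak over basal fluorescence ratio per well then scaled between controls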
M5 PAM – potentiates acetylcholine response at human M5 receptor | P08912 | 360,000 tested, 0.3% active | CHO-K1 hM5, Fluo-8 calcium, ACh EC20 PAM; 0% = ACh EC20, 100% = ACh EC100 | activation, % at 3 µM;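 active = activation above the run cutoff, the mean activation of all test compounds plus 3 SD, cut at about 18% in these data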
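Replicates: One well per compound, no replicates | System: Human M5 receptor in CHO-K1 cells | Benchmarks: Low control EC20 acetylcholine (0%), high control EC100 acetylcholine (100%) | Probe or stimulus: Acetylcholine, EC20 level | Times: Fluo-8 loading 80 min at 37 °C plus 30 min room temperature | Signal: Intracellular calcium via Fluo-8 fluorescence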
Hits are given with their value; n = inactive; ! = not active in a repeat. Rows were chosen to be rich in hits. Some 1.8% of all compounds tested hit in one or more screens of this group.

SMILES	M4 antag	CHRM5 antagonist	M4 PAM	M5 ag	CHRM4 agonist	M5 PAM
Cc1ccc(C(=O)Cn2c(C)cc(C)c(C#N)c2=O)cc1	n	n	n	n	n	29.2
CCOC(=O)[C@]12CCC=C1N(Cc1ccc(Cl)cc1Cl)C(=O)[C@H](CC(=O)N1CCOCC1)C2	n	n	n	n	n	n
CNc1nc(NCCOc2ccccc2Cl)c2sccc2n1	n	n	n	n	n	n
COc1ccc(N2CC(C(=O)Nc3c4c(nn3-c3ccc(OC)cc3)CS(=O)(=O)C4)CC2=O)cc1 (centres undefined)	n	n	19.7	n	n	n
CCOC(=O)c1c(NC(=O)CSc2nnc(-c3ccc(C)cc3)o2)sc(C(C)=O)c1C	n	n	n	n	n	n
COc1ccc(CC(=O)Nc2cccc(-c3nnc(-c4ccc(C)cc4)o3)c2)cc1OC	n	n	n	n	n	n
NC(=O)C1CCN(c2cc(Cl)nc(N)n2)CC1	n	n	26	n	n	n
CN1CCCC(CC2c3ccccc3Sc3ccccc32)C1 (centres undefined)	99	99	n	n	n	n
CCOc1ccc(NC(=O)c2ccc3c(c2)OCCO3)cc1S(=O)(=O)N(CC)CC	n	n	n	n	n	n
Cc1ccc(Nc2ccc(NCc3ccccc3)nn2)cc1C	n	n	n	n	n	n
Cc1nn(CC(=O)NCc2cccc(F)c2)c(=O)c2cccn12	n	29	n	n	n	n
Cc1ccc(C)c2[nH]c(=O)c(CN(Cc3ccc4c(c3)OCO4)Cc3nnnn3Cc3ccco3)cc12	n	n	n	n	n	n
Cc1ccc(O)c(NC(=O)c2cc(-c3ccccc3Cl)on2)c1	n	28	n	n	n	n
NC(=O)c1ccsc1NC(=O)CSc1nncs1	n	n	n	n	n	n
O=[N+]([O-])c1ccc(-n2nncc2-c2ccccc2)cc1	n	n	n	n	n	19.5
CCOC(=O)N1CCN(C(=O)CCCn2nnnc2CN2CCC(C)CC2)CC1	n	n	n	n	n	n
CC(C)CN(C(=O)CN(C)S(=O)(=O)c1ccc(Cl)cc1)C1CCS(=O)(=O)C1 (centres undefined)	n	n	n	n	n	n
O=C(NCc1cccnc1)c1ccc(S(=O)(=O)N2CCCCC2)cc1	n	n	n	n	n	n
CN1CCC(C2(O)c3ccccc3CSc3sccc32)CC1 (centres undefined)	n	n	n	n	n	n
O=C(Nc1ccc(Br)cc1)c1cnc[nH]1	n	n	n	n	n	n
CCOc1ccc(NC(=O)C2CCN(C(=O)C3CC(=O)N(c4ccc(C)cc4)C3)CC2)cc1 (centres undefined)	n	n	19.3	n	n	n
Cc1cc(=O)oc2cc(O)cc(OCc3ccccc3)c12	n	n	n	n	n	n
CCOC(=O)c1sc(NC(=O)CSc2n[nH]c(-c3ccccc3)n2)c(C#N)c1C	n	34	n	n	n	n
COC(=O)[C@]12CCCCC=C1N(CCC1=CCCCC1)C(=O)[C@H](CC(=O)N1CCCCC1)C2	n	n	n	n	n	n
Cc1nn(C)c(C)c1CN(Cc1nc(CCC(C)C)no1)C(C)C	n	32	n	n	n	n
SMILES	M4 antag	CHRM5 antagonist	M4 PAM	M5 ag	CHRM4 agonist	M5 PAM
Cc1ccc2nc(SCC(=O)N3CCC(Cc4ccccc4)CC3)nc(=O)n2c1	n	n	n	n	35	n
CN(C)CCCN(C(=O)c1ccc(C(=O)c2ccccc2)cc1)c1nc2cc3c(cc2s1)OCCO3	n	28.3	n	n	n	n
CC1CN(C(=O)CCS(=O)(=O)c2ccccc2)CC(C)O1 (centres undefined)	n	n	n	n	n	n
COc1ccccc1OCc1ccc(C(=O)N2CCCCC2)o1	n	n	34.0	n	n	22.2
C=CCn1c(O)c(C2=c3ccccc3=NC2=O)c2ccccc21	49.8	n	n	n	n	n
Cc1ccc(NC(=O)COC(=O)CCc2nc3ccccc3c(=O)[nH]2)c(Br)c1	n	n	25.5	n	n	n
O=C(Nc1cccc(C(=O)O)c1)/C(=C/c1ccc2c(c1)OCO2)NC(=O)c1cccc(Br)c1	n	28.0	n	n	n	n
CCCCCCCCCC[n+]1cccc(C(=O)N(CC)CC)c1	44	n	n	n	n	n
C[C@H](NC(=O)Nc1ccc2c(c1)OCCO2)C(=O)O	n	n	n	n	n	n
CC[C@@H](C(=O)[C@@H](C)[C@@H](O)[C@H](C)CCc1ccc(C)c(O)c1C(=O)O)[C@H]1O[C@](CC)([C@H]2CC[C@](O)(CC)[C@H](C)O2)C[C@@H]1C	n	n	n	27	72	n
c1ccc(OCCN2CCN(C(c3ccccc3)c3ccccc3)CC2)cc1	n	n	n	n	n	n
O=C(COC(=O)c1cccc(Br)c1)NC1CCCCCCC1	n	n	n	n	n	n
COc1cc(O)c(C(=O)CC(=O)c2ccncc2)c(OC)c1	n	n	n	n	n	n
CC1(C(=O)NS(=O)(=O)Cc2ccccc2)CCN1C(=O)Cc1ccccc1Cl (centres undefined)	n	n	n	n	n	n
C[C@H](NC(=O)c1nc[nH]c1C(=O)NCc1ccc(CNC(=O)OC(C)(C)C)cc1)C(=O)OCc1ccccc1	49.7	29.3	n	n	n	n
COc1ccccc1NC(=O)Nc1nc(C(N)Cc2ccccc2)cs1 (centres undefined)	n	n	n	n	n	n
COc1ccc(S(=O)(=O)N(C)C[C@@H]2Oc3c(NS(C)(=O)=O)cccc3C(=O)N([C@@H](C)CO)C[C@H]2C)cc1	n	n	n	n	n	n
COc1cc(Cl)c(C)cc1NC(=O)CCCn1c(=O)oc2ccccc21	n	n	30	n	n	n
Cc1ccc(C(c2sc3nc(C)nn3c2O)N2CC(C)OC(C)C2)cc1 (centres undefined)	n	n	n	n	n	n
CN(C)c1ccc(/C=C/CNC[C@H]2O[C@@H](n3ccc(N)nc3=O)[C@H](O)[C@@H]2O)cc1	n	n	n	n	n	n
C=CCSc1nnc(NC(=O)CN2C(=O)NC3(CCCC3)C2=O)s1	n	n	18	n	n	n
CCc1ccc(NC(=O)CSc2nc(=O)n(CCCN(C)C)c3c2CCC3)cc1	n	30.9	n	n	n	n
c1ccc(COc2ncnc3c2ncn3CCCN2CCN(Cc3cccc4ccccc34)CC2)cc1	n	n	n	n	n	n
CCOC(=O)C1CCN(C(=O)c2ccco2)CC1	n	n	n	n	n	n
